The values below come from ChEMBL document CHEMBL1125419, “Stereospecificity of amino acid side chains in deltorphin defines binding to opioid receptors” (J Med Chem, 1992).

Square brackets hold non-standard residues; d marks the D form. Peptide text beside a SMILES is read from it. Nle = CCCC[C@H](N)C(=O)O

Experiment [1] has as its target T1, Mu-type opioid receptor (Rattus norvegicus, UniProt P33535). Nature of the experiment: Compound was tested for its binding affinity against opioid receptor mu using [3H]DAGO as radioligand.
The target of experiment [2] is T2, Delta-type opioid receptor (Rattus norvegicus, UniProt P33533). Nature of the experiment: Compound was tested for its binding affinity against opioid receptor delta using [3H]DPDPE as radioligand. The gist of the method:
(§1)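 Male Sprague-Dawley rat brain synaptosomes incubated with 0.62 pmol [3H]DPDPE in 50 mM HEPES pH 7.5, 5 mM MgCl2, 1 μM bestatin, bacitracin, 8% glycerol, soybean trypsin inhibitor, 100 μM PMSF; 2 h at 22 °C, duplicates. GF/C filtration, Tris-BSA washes, scintillation counting. 4-9 peptide concentrations over 2-3 log units, n = 3-8; Ki by Cheng-Prusoff.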

Experiment [3] is described as follows: Opioid receptor delta selectivity was defined as the ratio between Ki(opioid receptor mu)/Ki(opioid receptor delta). The class given is protein assay.
Experiment [4] concerns the target T1, Mu-type opioid receptor. The experiment can be described thus: Inhibition of [3H]DAGO binding to rat Opioid receptor mu 1.
For experiment [5], the target named is T2, Delta-type opioid receptor. The experiment can be described thus: Inhibition of [3H]DPDPE binding to Opioid receptor delta 1. An outline of the steps: as §1

T2 sequence (P33533 whole entry): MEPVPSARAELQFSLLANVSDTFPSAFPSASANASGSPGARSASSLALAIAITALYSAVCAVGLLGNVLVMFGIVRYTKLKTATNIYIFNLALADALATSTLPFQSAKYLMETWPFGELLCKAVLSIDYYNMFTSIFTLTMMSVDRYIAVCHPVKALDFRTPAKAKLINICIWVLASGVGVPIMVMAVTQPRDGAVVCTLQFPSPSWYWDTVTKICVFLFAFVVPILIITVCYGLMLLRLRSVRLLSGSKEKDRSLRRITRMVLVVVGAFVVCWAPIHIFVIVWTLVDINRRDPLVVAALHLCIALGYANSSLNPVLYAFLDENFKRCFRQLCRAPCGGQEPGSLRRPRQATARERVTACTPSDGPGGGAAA
T1 sequence (P33535 whole entry): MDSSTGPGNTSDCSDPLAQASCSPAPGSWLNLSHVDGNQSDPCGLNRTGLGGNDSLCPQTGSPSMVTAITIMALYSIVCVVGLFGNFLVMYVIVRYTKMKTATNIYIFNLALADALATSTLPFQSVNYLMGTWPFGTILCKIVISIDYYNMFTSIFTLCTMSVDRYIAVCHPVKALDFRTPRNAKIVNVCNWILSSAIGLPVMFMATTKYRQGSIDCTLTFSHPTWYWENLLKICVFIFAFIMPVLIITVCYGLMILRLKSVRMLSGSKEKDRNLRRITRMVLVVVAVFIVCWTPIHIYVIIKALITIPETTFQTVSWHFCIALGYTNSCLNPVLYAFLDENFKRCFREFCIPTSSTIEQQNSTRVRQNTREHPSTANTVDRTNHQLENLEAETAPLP

Regarding `CSCC[C@H](NC(=O)[C@H](CC(C)C)NC(=O)[C@@H](Cc1cnc[nH]1)NC(=O)[C@H](Cc1ccccc1)NC(=O)[C@@H](CCSC)NC(=O)[C@@H](N)Cc1ccc(O)cc1)C(=O)N[C@@H](CC(=O)O)C(N)=O`, the Ki at Mu-type opioid receptor [1] was 492 nM; in experiment [2], 2.77 nM.

Turning to `CSCC[C@H](NC(=O)[C@H](CC(C)C)NC(=O)[C@@H](Cc1c[nH]cn1)NC(=O)[C@H](Cc1ccccc1)NC(=O)[C@@H](CCSC)NC(=O)[C@@H](N)Cc1ccc(O)cc1)C(=O)N[C@@H](CC(=O)O)C(N)=O`, the Selectivity in experiment [3] worked out at 178.

`CSCC[C@@H](NC(=O)[C@H](CC(C)C)NC(=O)[C@H](Cc1c[nH]cn1)NC(=O)[C@H](Cc1ccccc1)NC(=O)[C@@H](CCSC)NC(=O)[C@@H](N)Cc1ccc(O)cc1)C(=O)N[C@@H](CC(=O)O)C(N)=O`: the Ki on Mu-type opioid receptor [4] was found to be 146 nM; in experiment [5] it was 0.96 nM.

For `CSCC[C@H](NC(=O)[C@H](CC(C)C)NC(=O)[C@@H](Cc1ccccc1)NC(=O)[C@@H](CCSC)NC(=O)[C@@H](N)Cc1ccc(O)cc1)C(=O)N[C@@H](CC(=O)O)C(N)=O`, the values for the Ki (on Mu-type opioid receptor [4]; in experiment [5]) were 2250 nM and 742 nM, respectively.

Regarding `CSCC[C@H](NC(=O)[C@@H](CC(C)C)NC(=O)[C@H](Cc1ccccc1)NC(=O)[C@@H](CCSC)NC(=O)[C@@H](N)Cc1ccc(O)cc1)C(=O)N[C@@H](CC(=O)O)C(N)=O`, the Ki is 330 nM at Mu-type opioid receptor [4] and 120 nM in experiment [5].

As to `CSCC[C@H](NC(=O)[C@H](CC(C)C)NC(=O)[C@H](Cc1ccccc1)NC(=O)[C@@H](C)NC(=O)[C@@H](N)Cc1ccc(O)cc1)C(=O)N[C@@H](CC(=O)O)C(N)=O`, the Ki on Mu-type opioid receptor [4] is 567 nM; in experiment [5] it was 13.9 nM.

As to `CSCC[C@H](NC(=O)[C@H](CC(C)C)NC(=O)[C@H](Cc1c[nH]cn1)NC(=O)[C@H](Cc1ccccc1)NC(=O)[C@@H](CCSC)NC(=O)[C@@H](N)Cc1ccc(O)cc1)C(=O)N[C@H](CC(=O)O)C(N)=O`, the Ki was found to be 124 nM at Mu-type opioid receptor [4] and 0.54 nM in experiment [5].

Take `CSCC[C@H](NC(=O)[C@H](CC(C)C)NC(=O)[C@H](Cc1ccccc1)NC(=O)[C@@H](CCSC)NC(=O)[C@H](N)Cc1ccc(O)cc1)C(=O)N[C@@H](CC(=O)O)C(N)=O`: the Ki on Mu-type opioid receptor [4] turned out to be 7410 nM; in experiment [5] it was 477 nM.

As for `CSCC[C@@H](NC(=O)[C@H](CC(C)C)NC(=O)[C@H](Cc1ccccc1)NC(=O)[C@@H](CCSC)NC(=O)[C@@H](N)Cc1ccc(O)cc1)C(=O)N[C@@H](CC(=O)O)C(N)=O`, the results for the Ki (on Mu-type opioid receptor [4]; in experiment [5]) were 407 nM and 25.8 nM, respectively.

Turning to `CCCC[C@H](NC(=O)[C@@H](N)Cc1ccc(O)cc1)C(=O)N[C@@H](Cc1ccccc1)C(=O)N[C@@H](Cc1c[nH]cn1)C(=O)N[C@@H](CC(C)C)C(=O)N[C@@H](CCSC)C(=O)N[C@@H](CC(=O)O)C(N)=O` (H-Y[Nle]FHLMD-NH2), in experiment [3], the Selectivity came to 272.

For `CSCC[C@H](NC(=O)[C@H](CC(C)C)NC(=O)[C@H](Cc1ccccc1)NC(=O)[C@@H](CCSC)NC(=O)[C@@H](N)Cc1ccc(O)cc1)C(=O)N[C@@H](CC(=O)O)C(N)=O`, the Ki on Mu-type opioid receptor [4] was 352 nM; in experiment [5], 12.6 nM.

Take `CSCC[C@H](NC(=O)[C@H](CC(C)C)NC(=O)[C@H](Cc1c[nH]cn1)NC(=O)[C@H](Cc1ccccc1)NC(=O)[C@@H](CCSC)NC(=O)[C@H](N)Cc1ccc(O)cc1)C(=O)N[C@@H](CC(=O)O)C(N)=O`: in experiment [3], the Selectivity was determined as 14.

Take `CSCC[C@H](NC(=O)[C@@H](CC(C)C)NC(=O)[C@H](Cc1c[nH]cn1)NC(=O)[C@H](Cc1ccccc1)NC(=O)[C@@H](CCSC)NC(=O)[C@@H](N)Cc1ccc(O)cc1)C(=O)N[C@@H](CC(=O)O)C(N)=O`: the values for the Ki (on Mu-type opioid receptor [4]; in experiment [5]) were 691 nM and 58.5 nM, respectively.

For `CSCC[C@H](NC(=O)[C@H](CC(C)C)NC(=O)[C@H](Cc1c[nH]cn1)NC(=O)[C@@H](Cc1ccccc1)NC(=O)[C@@H](CCSC)NC(=O)[C@@H](N)Cc1ccc(O)cc1)C(=O)N[C@@H](CC(=O)O)C(N)=O`, the inhibitory constant (Ki) at Mu-type opioid receptor [1] was 2350 nM; in experiment [2], 39.6 nM. Also, the Selectivity in experiment [3] is 59.

Turning to `CSCC[C@H](NC(=O)[C@H](CC(C)C)NC(=O)[C@H](Cc1cnc[nH]1)NC(=O)[C@H](Cc1ccccc1)NC(=O)[C@@H](CCSC)NC(=O)[C@H](N)Cc1ccc(O)cc1)C(=O)N[C@@H](CC(=O)O)C(N)=O`, the results for the Ki (on Mu-type opioid receptor [1]; in experiment [2]) were 7410 nM and 544 nM, respectively.

Consider `CSCC[C@H](NC(=O)[C@H](CC(C)C)NC(=O)[C@H](Cc1c[nH]cn1)NC(=O)[C@H](Cc1ccccc1)NC(=O)[C@@H](C)NC(=O)[C@@H](N)Cc1ccc(O)cc1)C(=O)N[C@@H](CC(=O)O)C(N)=O`, for which the Ki on Mu-type opioid receptor [1] is 43.7 nM; in experiment [2] it was 0.36 nM. Besides, in experiment [3], the Selectivity came out at 121.

Turning to `CSCC[C@H](NC(=O)[C@H](CC(C)C)NC(=O)[C@H](Cc1c[nH]cn1)NC(=O)[C@H](Cc1ccccc1)NC(=O)[C@@H](CCSC)NC(=O)[C@@H](N)Cc1ccc(O)cc1)C(=O)N[C@@H](CC(=O)O)C(N)=O`, the Selectivity in experiment [3] amounted to 764.

As to `CSCC[C@H](NC(=O)[C@H](CC(C)C)NC(=O)[C@H](Cc1cnc[nH]1)NC(=O)[C@H](Cc1ccccc1)NC(=O)[C@@H](CCSC)NC(=O)[C@@H](N)Cc1ccc(O)cc1)C(=O)N[C@@H](CC(=O)O)C(N)=O` [DELTORPHIN A], the Ki amounted to 344 nM at Mu-type opioid receptor [1] and 0.45 nM in experiment [2].

On to `CSCC[C@H](NC(=O)[C@H](CC(C)C)NC(=O)[C@H](Cc1ccccc1)NC(=O)[C@@H](CCSC)NC(=O)[C@@H](N)Cc1ccc(O)cc1)C(=O)N[C@H](CC(=O)O)C(N)=O`, for which the values for the Ki (on Mu-type opioid receptor [4]; in experiment [5]) were 267 nM and 9.46 nM, respectively.
